# Results collected from several papers.
# Protocols differ between the studies behind these lines.
# KCNH2: Voltage-gated inwardly rectifying potassium channel KCNH2 (KCNH2, Homo sapiens, UniProt Q12809)
Structure (SMILES),target or system,test,test system,setting,measurement,value
CC(C)CC(=O)OC[C@H]1O[C@@](C#N)(c2ccc3c(N)ncnn23)[C@H](O)[C@@H]1O,KCNH2,ligand displacement,,20 µM,inhibition,-3%
CO[C@H]1/C=C/O[C@@]2(C)Oc3c(C)c(O)c4c(O)c(c(/C=N/N5CCN(C6CCCC6)CC5)c(O)c4c3C2=O)NC(=O)/C(C)=C\C=C\[C@H](C)[C@H](O)[C@@H](C)[C@@H](O)[C@@H](C)[C@H](OC(C)=O)[C@@H]1C,,,"male Sprague-Dawley rat, plasma","intravenous, 10 mg/kg, single dose",MRT,24.4 h
CC[C@H](C)CCCCC(=O)N[C@@H](CCN)C(=O)N[C@H](C(=O)N[C@@H](CCN)C(=O)N[C@H]1CCNC(=O)[C@H]([C@@H](C)O)NC(=O)[C@H](CCN)NC(=O)[C@H](CCN)NC(=O)[C@H](CC(C)C)NC(=O)[C@@H](CC(C)C)NC(=O)[C@H](CCN)NC1=O)[C@@H](C)O,,,"male Sprague-Dawley rat, plasma","subcutaneous, 10 mg/kg",MRT(0-inf),4.88 h
Cc1[nH]c(C)c(S(=O)(=O)Nc2ccc(S(F)(F)(F)(F)F)cc2)c1C(=O)N1CCC(F)(F)C1,KCNH2,"ion current, inhibitor, patch clamp",,,IC50,> 30 µM
O=c1nc(NO)ccn1[C@@H]1O[C@H](CO)[C@@H](O)[C@H]1O,Caco-2,cell growth or viability,,,CC50,> 100 µM
COc1ccc(F)cc1C(=O)NCc1ccc(-c2nn([C@@H](C)C(F)(F)F)c(N)c2C(N)=O)cc1,,,"human, plasma","oral, 200 mg, single dose, fasted",Tmax,2.5 h
N#C[C@@]1(n2ccc(N)nc2=O)O[C@H](CO)[C@@H](O)[C@H]1O,Caco-2,cell growth or viability,,,CC50,> 100 µM
Cc1cccc(C)c1NC(=O)C1CCCCN1 (centres unmarked),KCNH2,"ion current, inhibitor, patch clamp",,100 µM,inhibition,19.4%
